The values below come from ChEMBL document CHEMBL1126560, “Endothelin-1 analogues substituted at both position 18 and 19: highly potent endothelin antagonists with no selectivity for either receptor subtype ETA or ETB” (J Med Chem, 1993).

Test [1] has as its target T1, Endothelin-1 receptor (Sus scrofa) (UniProt Q29010).
T1 sequence (whole entry): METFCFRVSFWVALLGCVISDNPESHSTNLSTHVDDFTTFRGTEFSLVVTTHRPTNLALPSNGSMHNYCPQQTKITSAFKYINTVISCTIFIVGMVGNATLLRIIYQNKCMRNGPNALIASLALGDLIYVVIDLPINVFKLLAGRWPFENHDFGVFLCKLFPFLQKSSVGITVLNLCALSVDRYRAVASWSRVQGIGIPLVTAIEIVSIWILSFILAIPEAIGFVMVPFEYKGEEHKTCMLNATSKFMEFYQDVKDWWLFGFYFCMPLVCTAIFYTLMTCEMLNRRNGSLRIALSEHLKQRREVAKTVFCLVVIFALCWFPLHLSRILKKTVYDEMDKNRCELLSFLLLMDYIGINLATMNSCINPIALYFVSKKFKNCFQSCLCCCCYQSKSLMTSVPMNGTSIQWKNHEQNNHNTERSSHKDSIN
Briefly: Tested for the ETA receptor agonist activity by measuring maximum vasoconstriction in porcine coronary artery. Format: functional, tissue-based. The procedure, abridged:
(§1)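 Porcine right coronary artery, endothelium-denuded helical strips in Krebs-Henseleit, 37 °C, isometric tension. Compound applied cumulatively, up to 1 μM. Maximal contraction expressed as % of 60 mM KCl-induced tension; n in parentheses.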

Test [2] deals with Endothelin receptor, ET-A/ET-B (Homo sapiens) (UniProt P24530+P25101). Briefly: (§2) Antagonism of sarafotoxin S6c-induced vasoconstriction in rabbit pulmonary artery at both ETA and ETB receptors. Format: functional. The note with it: Oryctolagus cuniculus; target entry is the homologue from another species. The procedure, abridged: (§3)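 Rabbit pulmonary artery, endothelium-denuded 5-mm rings in Krebs-Henseleit, 95% O2-5% CO2, 37 °C, isometric tension. Compound added 15 min before cumulative sarafotoxin S6c. Tension normalized to 60 mM KCl response. Antagonism given as pA2 (van Rossum) or pD2' value; n in parentheses.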

Test [3] concerns the target T2, Endothelin-1 receptor (Sus scrofa, UniProt Q29010).
T2 sequence (Q29010 whole entry): T1 sequence (whole entry)
Briefly: ETA receptor antagonist activity was measured by inhibition of ET-1 induced vasoconstriction in isolated porcine coronary artery. It counts as functional, tissue-based. The settings on record: read-out: pA2 (converted). The procedure, abridged: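 Porcine right coronary artery, endothelium-denuded 2 × 5-mm helical strips in Krebs-Henseleit, 95% O2-5% CO2, 37 °C, isometric tension. Compound added 15 min before cumulative ET-1. Tension normalized to 60 mM KCl. pA2 by van Rossum's method; n in parentheses.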

In test [4] the target is T2, Endothelin-1 receptor. Briefly: Tested for the competitive binding versus [125I]- ET-1 determined in porcine cardiac ventricular membrane for Endothelin A receptor. The method, boiled down: (§4)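 Membranes (porcine cardiac ventricle at 12 μg/mL for ETA; bovine cerebrum at 150 μg/mL for ETB) in pH 7.2 Tris/EGTA/Mg acetate/0.1% BSA buffer with protease inhibitors. Incubated with 100 pM [125I]ET-1 and varied compound for 1 h at 25 °C, then filtered and counted by gamma counter. IC50 given as mean ± SEM of ≥3 determinations.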

In test [5] the target is T3, Endothelin receptor, ET-A/ET-B (Homo sapiens, UniProt P24530+P25101).
T3 sequence (P24530 whole entry): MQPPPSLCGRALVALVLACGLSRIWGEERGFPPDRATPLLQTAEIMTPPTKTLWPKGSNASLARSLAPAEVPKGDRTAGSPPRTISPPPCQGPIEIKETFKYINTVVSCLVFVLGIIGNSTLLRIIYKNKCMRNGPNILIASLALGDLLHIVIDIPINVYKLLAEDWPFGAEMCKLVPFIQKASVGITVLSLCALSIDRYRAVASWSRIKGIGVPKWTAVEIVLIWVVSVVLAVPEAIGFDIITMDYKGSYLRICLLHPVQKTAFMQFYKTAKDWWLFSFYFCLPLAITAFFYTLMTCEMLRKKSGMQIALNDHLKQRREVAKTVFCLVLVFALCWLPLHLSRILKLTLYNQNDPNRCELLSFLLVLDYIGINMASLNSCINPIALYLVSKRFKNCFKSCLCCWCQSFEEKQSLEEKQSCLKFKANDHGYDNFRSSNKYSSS
T3 sequence (P25101 whole entry): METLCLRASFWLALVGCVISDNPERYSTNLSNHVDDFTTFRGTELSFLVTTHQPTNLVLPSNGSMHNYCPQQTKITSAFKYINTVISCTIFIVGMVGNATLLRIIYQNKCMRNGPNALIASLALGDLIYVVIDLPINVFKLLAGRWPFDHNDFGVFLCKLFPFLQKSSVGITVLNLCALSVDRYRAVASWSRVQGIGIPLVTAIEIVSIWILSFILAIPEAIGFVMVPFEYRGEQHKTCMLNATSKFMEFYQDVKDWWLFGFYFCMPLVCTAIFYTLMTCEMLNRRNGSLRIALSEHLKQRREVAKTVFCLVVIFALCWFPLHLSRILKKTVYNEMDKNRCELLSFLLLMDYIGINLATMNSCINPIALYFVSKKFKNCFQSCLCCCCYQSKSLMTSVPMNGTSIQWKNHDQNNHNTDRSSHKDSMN
The description is as §2. It counts as functional, Oryctolagus cuniculus. The settings on record: target entry is the homologue from another species. The method, boiled down:
as §3

The target in test [6] is T4, Endothelin receptor type B (Bos taurus, UniProt P28088).
T4 sequence (P28088 whole entry): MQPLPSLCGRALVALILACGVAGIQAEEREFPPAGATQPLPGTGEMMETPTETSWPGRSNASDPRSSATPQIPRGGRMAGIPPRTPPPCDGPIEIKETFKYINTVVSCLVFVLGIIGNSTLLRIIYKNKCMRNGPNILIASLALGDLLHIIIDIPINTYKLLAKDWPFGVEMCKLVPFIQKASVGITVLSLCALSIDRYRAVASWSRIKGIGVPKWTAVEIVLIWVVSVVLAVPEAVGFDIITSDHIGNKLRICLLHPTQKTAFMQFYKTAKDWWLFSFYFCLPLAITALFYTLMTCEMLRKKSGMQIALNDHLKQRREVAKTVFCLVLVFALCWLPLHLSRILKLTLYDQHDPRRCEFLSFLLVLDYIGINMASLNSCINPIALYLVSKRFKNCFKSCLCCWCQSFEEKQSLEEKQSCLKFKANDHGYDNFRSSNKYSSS
Briefly: Tested for the competitive binding versus [125I]- ET-1 determined in bovine cerebrum membrane for Endothelin B receptor. Format: cell membranes. The method, boiled down:
as §4

Test [7] deals with T1, Endothelin-1 receptor (Sus scrofa). Briefly: Endothelin A receptor agonist activity as maximum vasoconstriction in porcine coronary artery. It counts as functional, tissue-based. The procedure, abridged: as §1
Another test is filed under the species Mus musculus. Briefly: Compound induced increase in cystolic free ca+2 concentration in murine peritoneal macrophages was measured. It counts as functional. The procedure, abridged: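 Murine peritoneal macrophages from male ICR mice given ip 10% protease peptone 3 days before, adhered 1.5 h at 37 °C, fura-2 AM loaded (4 μM, 24 °C, 1.5 h). Fura-2 fluorescence ratio (340/380 nm excitation, 505 nm emission) at 37 °C. Compound at 100 nM; rise expressed as % of 100 nM ET-1 response.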

`CC[C@H](C)[C@H](NC(=O)[C@H](CC(C)C)NC(=O)[C@@H](NC(=O)[C@H](CC(C)C)NC(=O)[C@H](Cc1c[nH]cn1)NC(=O)[C@@H]1CSSC[C@@H](N)C(=O)N[C@@H](CO)C(=O)N[C@@H]2CSSC[C@@H](NC(=O)[C@H](CCC(=O)O)NC(=O)[C@@H](CCCCN)NC(=O)[C@H](CC(=O)O)NC(=O)[C@@H](CCSC)NC(=O)[C@H](CC(C)C)NC(=O)[C@@H](CO)NC(=O)[C@H](CO)NC2=O)C(=O)N[C@@H](C(C)C)C(=O)N[C@H](Cc2ccc(O)cc2)C(=O)N[C@@H](Cc2ccccc2)C(=O)N1)[C@H](C)O)C(=O)N[C@@H](Cc1c[nH]c2ccccc12)C(=O)O` gave a Max vasoconstriction in test [1] of 4. Besides, in test [2], the pD2 was found to be 8.7.
On to `CC[C@H](C)[C@H](NC(=O)[C@H](CC(C)(C)C)NC(=O)[C@@H](NC(=O)[C@H](CC(C)C)NC(=O)[C@H](Cc1c[nH]cn1)NC(=O)[C@@H]1CSSC[C@H](N)C(=O)N[C@@H](CO)C(=O)N[C@H]2CSSC[C@H](NC(=O)[C@H](CCC(=O)O)NC(=O)[C@H](CCCCN)NC(=O)[C@H](CC(=O)O)NC(=O)[C@H](CCSC)NC(=O)[C@H](CC(C)C)NC(=O)[C@H](CO)NC(=O)[C@H](CO)NC2=O)C(=O)N[C@@H](C(C)C)C(=O)N[C@@H](Cc2ccc(O)cc2)C(=O)N[C@@H](Cc2ccccc2)C(=O)N1)[C@@H](C)O)C(=O)N[C@@H](Cc1c[nH]c2ccccc12)C(=O)O`, for which the Kb on Endothelin-1 receptor [3] was 39.8 nM. Also, the IC50 at Endothelin-1 receptor [4] worked out at 0.7 nM; in test [6], 0.25 nM. Besides, in test [5], the pA2 is recorded as 8.4.
Regarding `CC[C@H](C)[C@H](NC(=O)[C@H](CC(C)C)NC(=O)[C@@H](NC(=O)[C@H](CC(C)C)NC(=O)[C@H](Cc1c[nH]cn1)NC(=O)[C@@H]1CSSC[C@H](N)C(=O)N[C@@H](CO)C(=O)N[C@H]2CSSC[C@H](NC(=O)[C@H](CCC(=O)O)NC(=O)[C@H](CCCCN)NC(=O)[C@H](CC(=O)O)NC(=O)[C@H](CCSC)NC(=O)[C@H](CC(C)C)NC(=O)[C@H](CO)NC(=O)[C@H](CO)NC2=O)C(=O)N[C@@H](C(C)C)C(=O)N[C@@H](Cc2ccc(O)cc2)C(=O)N[C@@H](Cc2ccccc2)C(=O)N1)[C@@H](C)O)C(=O)N[C@@H](Cc1c[nH]c2ccccc12)C(=O)O`, the Kb on Endothelin-1 receptor [3] was 20 nM. Besides, the results for the IC50 (at Endothelin-1 receptor [4]; in test [6]) were 0.42 nM and 0.17 nM, respectively.
As for `CC[C@H](C)[C@H](NC(=O)[C@H](CC(C)C)NC(=O)[C@H](CC(C)C)NC(=O)[C@H](Cc1cnc[nH]1)NC(=O)[C@@H]1CSSC[C@H](N)C(=O)N[C@@H](CO)C(=O)N[C@H]2CSSC[C@H](NC(=O)[C@H](CCC(=O)O)NC(=O)[C@H](CCCCN)NC(=O)[C@H](CC(=O)O)NC(=O)[C@H](CCSC)NC(=O)[C@H](CC(C)C)NC(=O)[C@H](CO)NC(=O)[C@H](CO)NC2=O)C(=O)N[C@@H](C(C)C)C(=O)N[C@@H](Cc2ccc(O)cc2)C(=O)N[C@@H](Cc2ccccc2)C(=O)N1)C(=O)N[C@H](C(=O)N[C@@H](Cc1c[nH]c2ccccc12)C(=O)O)[C@@H](C)CC`, the Kb at Endothelin-1 receptor [3] was 5010 nM. Also, the results for the 50% inhibitory concentration (IC50) (at Endothelin-1 receptor [4]; in test [6]) were 8.6 nM and 0.45 nM, respectively.
In test [2], `CC[C@H](C)[C@H](NC(=O)[C@H](CC1CCCCC1)NC(=O)[C@@H](NC(=O)[C@H](CC(C)C)NC(=O)[C@H](Cc1c[nH]cn1)NC(=O)[C@@H]1CSSC[C@@H](N)C(=O)N[C@@H](CO)C(=O)N[C@@H]2CSSC[C@H](NC(=O)[C@H](CCC(=O)O)NC(=O)[C@@H](CCCCN)NC(=O)[C@@H](CC(=O)O)NC(=O)[C@@H](CCSC)NC(=O)[C@H](CC(C)C)NC(=O)[C@@H](CO)NC(=O)[C@H](CO)NC2=O)C(=O)N[C@@H](C(C)C)C(=O)N[C@H](Cc2ccc(O)cc2)C(=O)N[C@@H](Cc2ccccc2)C(=O)N1)[C@@H](C)O)C(=O)N[C@@H](Cc1c[nH]c2ccccc12)C(=O)O` gave a pD2 of 7.8. Further, the Max vasoconstriction in test [7] worked out at 2.
Turning to `CC[C@H](C)[C@H](NC(=O)[C@H](CC1CCCCC1)NC(=O)[C@@H](NC(=O)[C@H](CC(C)C)NC(=O)[C@H](Cc1c[nH]cn1)NC(=O)[C@@H]1CSSC[C@H](N)C(=O)N[C@@H](CO)C(=O)N[C@H]2CSSC[C@H](NC(=O)[C@H](CCC(=O)O)NC(=O)[C@H](CCCCN)NC(=O)[C@H](CC(=O)O)NC(=O)[C@H](CCSC)NC(=O)[C@H](CC(C)C)NC(=O)[C@H](CO)NC(=O)[C@H](CO)NC2=O)C(=O)N[C@@H](C(C)C)C(=O)N[C@@H](Cc2ccc(O)cc2)C(=O)N[C@@H](Cc2ccccc2)C(=O)N1)[C@@H](C)O)C(=O)N[C@@H](Cc1c[nH]c2ccccc12)C(=O)O`, on Endothelin-1 receptor [3], the Kb was 20 nM. Further, the IC50 turned out to be 0.61 nM at Endothelin-1 receptor [4] and 0.42 nM in test [6].
On to `CC[C@H](C)[C@H](NC(=O)[C@H](CC(=O)O)NC(=O)[C@H](CC(C)C)NC(=O)[C@H](Cc1c[nH]cn1)NC(=O)[C@@H]1CSSC[C@H](N)C(=O)N[C@@H](CO)C(=O)N[C@H]2CSSC[C@H](NC(=O)[C@H](CCC(=O)O)NC(=O)[C@H](CCCCN)NC(=O)[C@H](CC(=O)O)NC(=O)[C@H](CCSC)NC(=O)[C@H](CC(C)C)NC(=O)[C@H](CO)NC(=O)[C@H](CO)NC2=O)C(=O)N[C@@H](C(C)C)C(=O)N[C@@H](Cc2ccc(O)cc2)C(=O)N[C@@H](Cc2ccccc2)C(=O)N1)C(=O)N[C@H](C(=O)N[C@@H](Cc1c[nH]c2ccccc12)C(=O)O)[C@@H](C)CC` [ENDOTHELIN], for which the values for the half-inhibitory concentration (IC50) (at Endothelin-1 receptor [4]; in test [6]) were 0.15 nM and 0.12 nM, respectively. In the test filed under Mus musculus, the “[Ca2+] increase” value turned out to be 100.

A word on the IC50: it is the concentration at which inhibition is half-maximal. The pA2 is a measure of antagonist potency on a negative log scale.
